Converted amounts (≈) assume the structure as drawn. The source made the active and inactive calls.
Columns and labels:
[1] = species: Danio rerio; assay: Protection against neomycin-induced hair cell death in AB zebra fish larvae assessed as increase in hair cell survival preincubated for 1 hr followed by neomycin challenge for 1 hr by DASPEI staining-based epifluorescence dissecting microscopic method; format: functional
[2] = target: Voltage-gated inwardly rectifying potassium channel KCNH2 (Homo sapiens, UniProt Q12809)
[3] = tested on: Rattus norvegicus; assay: Acute toxicity in rat at 50 mg/kg, iv; format: organism-based; conditions: in vivo
[4] = Ratio of IC50 for human ERG expressed in HEK293 cells to HC50 for protection against neomycin-induced hair cell death in AB zebra fish larvae
[5] = target: Cytochrome P450 2C9 (Homo sapiens, UniProt P11712); assay: Inhibition of CYP2C9 (unknown origin); format: ADME
[6] = target: Cytochrome P450 2C19 (Homo sapiens, UniProt P33261); assay: Inhibition of CYP2C19 (unknown origin); format: ADME
[7] = target: Cytochrome P450 2D6 (Homo sapiens, UniProt P10635); assay: Inhibition of CYP2D6 (unknown origin); format: ADME
[8] = target: Cytochrome P450 3A4 (Homo sapiens, UniProt P08684); assay: Inhibition of CYP3A4 (unknown origin); format: ADME
[9] = Aqueous solubility of compound at pH 7.4; format: physicochemical
[10] = tested on: Plasma; assay: (§1) Protein binding in human plasma; format: ADME, cell-free
[11] = tested on: Plasma; assay: (§2) Protein binding in rat plasma; format: ADME, cell-free
[12] = species: Rattus norvegicus; assay: (§3) Elimination half life in rat by LC-MS method; format: ADME; conditions: in vivo
[13] = tested on: HepG2; assay: Cytotoxicity against human HepG2 cells assessed as decrease in cell growth after 72 hrs by celltiter glo assay; format: cell-based; conditions: HepG2, 72 h
[14] = Drug metabolism assessed as air oxidation; format: physicochemical
[15] = tested on: Rattus norvegicus; assay: (§4) Oral bioavailability in rat at 25 mg/kg; format: ADME, organism-based; conditions: in vivo
[16] = as §1; format: ADME, cell-free; conditions: read-out: PPB
[17] = as §2; format: ADME, cell-free; conditions: read-out: PPB
[18] = as §3; format: ADME; conditions: in vivo, read-out: beta t1/2 (converted)
[19] = as §4; format: ADME, organism-based; conditions: in vivo
[20] = species: Danio rerio; assay: Protection against neomycin-induced hair cell death in AB zebra fish larvae assessed as increase in hair cell survival at 2.8 uM preincubated for 1 hr followed by neomycin challenge for 1 hr by DASPEI staining-based epifluorescence dissecting microscopic method relative to control; format: functional
How it was run: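 AB larvae raised at 28.5°C in embryo medium and tested at 5-7 dpf, ten fish per basket. Pretreatment with compound for 1 h at 1.56–25 µM (halved further if the lowest dose protected), then compound plus 200 µM neomycin for 1 h. After rinsing, 0.05% DASPEI stain for 15 min and MS222 anaesthesia. Ten neuromasts per fish scored 0–2 under epifluorescence, normalised to untreated fish as % survival; HC50 linearly interpolated.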

[21] = Permeability across MDCK cells expressing MDR1; format: ADME, cell-based, Canis lupus familiaris; conditions: dog, read-out: permeability
[22] = Metabolic stability in microsomes (unknown origin); format: ADME, Microsome
[23] = tested on: Rattus norvegicus; assay: Change in hearing threshold in Fischer 344 rat at 5 to 25 mg/kg/day administered via oral gavage for 12 days; format: ADME, organism-based; conditions: in vivo, 288 h
How it was run: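 Fischer 344 rats given compound alone by oral gavage at 5 or 25 mg/kg/day for 12 days (n=3 per dose), vehicle PEG300:DMA:EtOH:H2O. ABR thresholds measured before dosing and after a 2-week recovery, under isoflurane anaesthesia in a sound-attenuating chamber.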

[24] = Protein binding in plasma; conditions: read-out: PPB (converted)
[25] = tested on: Escherichia coli; assay: Effect on neomycin MIC for Escherichia coli ATCC 25922; format: functional
[26] = tested on: Escherichia coli; assay: Effect on neomycin MBC for Escherichia coli ATCC 25922; format: functional
[27] = tested on: Rattus norvegicus; assay: Protection against kanamycin-induced hearing loss at 8 to 32 kHz in Sprague-Dawley rat at 25 mg/kg/day, ip treated for 14 days followed by recovery without treatment for additional 14 days by auditory brain stem response assay; format: functional, organism-based
[28] = tested on: Pseudomonas aeruginosa; assay: Effect on neomycin MIC for Pseudomonas aeruginosa 103 ATCC 27853; format: functional
[29] = tested on: Pseudomonas aeruginosa; assay: Effect on neomycin MIC for Pseudomonas aeruginosa 6160; format: functional
[30] = tested on: Pseudomonas aeruginosa; assay: Effect on neomycin MIC for aminoglycoside-resistant Pseudomonas aeruginosa 6322; format: functional
[31] = tested on: Pseudomonas aeruginosa; assay: Effect on neomycin MIC for Pseudomonas aeruginosa 6325; format: functional
[32] = tested on: Pseudomonas aeruginosa; assay: Effect on neomycin MIC for Pseudomonas aeruginosa 6471; format: functional
[33] = tested on: Pseudomonas aeruginosa; assay: Effect on tobramycin MIC for Pseudomonas aeruginosa 103 ATCC 27853; format: functional
[34] = tested on: Pseudomonas aeruginosa; assay: Effect on tobramycin MIC for Pseudomonas aeruginosa 6160; format: functional
[35] = tested on: Pseudomonas aeruginosa; assay: Effect on tobramycin MIC for aminoglycoside-resistant Pseudomonas aeruginosa 6322; format: functional
[36] = tested on: Pseudomonas aeruginosa; assay: Effect on tobramycin MIC for Pseudomonas aeruginosa 6325; format: functional
[37] = tested on: Pseudomonas aeruginosa; assay: Effect on tobramycin MIC for Pseudomonas aeruginosa 6471; format: functional
[38] = tested on: Pseudomonas aeruginosa; assay: Effect on amikacin MIC for Pseudomonas aeruginosa 103 ATCC 27853; format: functional
[39] = tested on: Pseudomonas aeruginosa; assay: Effect on amikacin MIC for Pseudomonas aeruginosa 6160; format: functional
[40] = tested on: Pseudomonas aeruginosa; assay: Effect on amikacin MIC for aminoglycoside-resistant Pseudomonas aeruginosa 6322; format: functional
[41] = tested on: Pseudomonas aeruginosa; assay: Effect on amikacin MIC for Pseudomonas aeruginosa 6325; format: functional
[42] = tested on: Pseudomonas aeruginosa; assay: Effect on amikacin MIC for Pseudomonas aeruginosa 6471; format: functional
[43] = tested on: Pseudomonas aeruginosa; assay: Effect on kanamycin MIC for Pseudomonas aeruginosa 103 ATCC 27853; format: functional
[44] = tested on: Pseudomonas aeruginosa; assay: Effect on kanamycin MIC for Pseudomonas aeruginosa 6160; format: functional
[45] = tested on: Pseudomonas aeruginosa; assay: Effect on kanamycin MIC for aminoglycoside-resistant Pseudomonas aeruginosa 6322; format: functional
[46] = tested on: Pseudomonas aeruginosa; assay: Effect on kanamycin MIC for Pseudomonas aeruginosa 6325; format: functional
[47] = tested on: Pseudomonas aeruginosa; assay: Effect on kanamycin MIC for Pseudomonas aeruginosa 6471; format: functional
[48] = tested on: Mycobacterium tuberculosis; assay: Effect on amikacin MIC for Mycobacterium tuberculosis H37Rv at 1 to 10 uM; format: functional
[49] = tested on: Mycobacterium tuberculosis; assay: Effect on amikacin-induced antibacterial activity against Mycobacterium tuberculosis in mouse pulmonary tuberculosis model; format: functional
[50] = tested on: Mycobacterium tuberculosis; assay: Effect on kanamycin-induced antibacterial activity against Mycobacterium tuberculosis in mouse pulmonary tuberculosis model; format: functional
[51] = tested on: Mycobacterium tuberculosis; assay: Effect on moxifloxacin-induced antibacterial activity against Mycobacterium tuberculosis in mouse pulmonary tuberculosis model; format: functional
[52] = tested on: Rattus norvegicus; assay: Protection against amikacin-induced hearing loss at 2 to 32 kHz in Fischer 344 rat at 5 mg/kg/day administered via oral gavage for 12 days followed by recovery without treatment for additional 14 days by auditory brain stem response assay; format: functional, organism-based
How it was run: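 Male Fischer 344 rats had ABR thresholds measured 1–2 weeks before treatment and 2 weeks after it, under isoflurane, on a heating pad near 37°C, in a sound-attenuating chamber. Amikacin 320 mg/kg/day s.c. for 12 days, with compound 5 mg/kg/day by oral gavage in PEG300:DMA:EtOH:H2O. Groups: amikacin alone or amikacin plus compound.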

[53] = tested on: Rattus norvegicus; assay: Protection against amikacin-induced hair cell death in Fischer 344 rat corti at 5 mg/kg/day administered via oral gavage for 12 days followed by recovery without treatment for additional 14 days by immunohistochemical method; format: functional, organism-based
How it was run: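 Rats given amikacin 320 mg/kg/day s.c. plus compound 5 mg/kg p.o. daily for 12 days; saline s.c. controls. Cochleae fixed in 4% paraformaldehyde and dissected. Organ of Corti immunostained for myosin 7A (hair cells), Sox2 (supporting-cell nuclei) and neurofilament (neuronal processes). Basal turn imaged by confocal microscopy.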

[54] = aqueous medium, read-out: solubility

Voltage-gated inwardly rectifying potassium channel KCNH2, sequence (Q12809 whole entry): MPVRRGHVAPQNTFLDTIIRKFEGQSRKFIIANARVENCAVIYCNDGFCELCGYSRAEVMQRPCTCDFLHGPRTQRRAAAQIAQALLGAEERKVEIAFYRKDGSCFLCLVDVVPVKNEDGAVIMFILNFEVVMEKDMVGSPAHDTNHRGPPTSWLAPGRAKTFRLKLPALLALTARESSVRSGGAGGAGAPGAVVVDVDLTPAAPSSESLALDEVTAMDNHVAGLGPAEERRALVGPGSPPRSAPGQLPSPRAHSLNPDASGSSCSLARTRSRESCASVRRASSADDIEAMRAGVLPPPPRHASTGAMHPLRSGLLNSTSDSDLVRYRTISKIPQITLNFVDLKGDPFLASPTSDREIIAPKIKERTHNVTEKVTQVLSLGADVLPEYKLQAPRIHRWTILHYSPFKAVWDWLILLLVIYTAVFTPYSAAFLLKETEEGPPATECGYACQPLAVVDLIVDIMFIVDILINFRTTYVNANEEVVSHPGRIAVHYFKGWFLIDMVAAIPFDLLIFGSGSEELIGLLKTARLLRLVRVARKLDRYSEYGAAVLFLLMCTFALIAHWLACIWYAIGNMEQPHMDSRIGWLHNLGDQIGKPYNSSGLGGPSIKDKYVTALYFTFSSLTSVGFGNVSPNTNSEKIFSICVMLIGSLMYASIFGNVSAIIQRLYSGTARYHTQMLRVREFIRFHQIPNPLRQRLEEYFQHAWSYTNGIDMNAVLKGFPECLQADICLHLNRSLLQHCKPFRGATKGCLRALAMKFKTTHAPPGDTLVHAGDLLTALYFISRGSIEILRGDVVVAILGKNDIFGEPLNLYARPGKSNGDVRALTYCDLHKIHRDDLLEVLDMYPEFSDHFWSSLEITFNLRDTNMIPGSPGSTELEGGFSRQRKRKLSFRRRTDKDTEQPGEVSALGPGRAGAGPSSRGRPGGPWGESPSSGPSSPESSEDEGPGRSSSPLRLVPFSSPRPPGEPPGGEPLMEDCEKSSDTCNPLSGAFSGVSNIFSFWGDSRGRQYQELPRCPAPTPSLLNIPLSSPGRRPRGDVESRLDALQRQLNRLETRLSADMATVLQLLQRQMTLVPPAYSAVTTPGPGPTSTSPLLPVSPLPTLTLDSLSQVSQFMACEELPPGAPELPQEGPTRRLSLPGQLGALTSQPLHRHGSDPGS
Cytochrome P450 3A4, sequence (P08684 whole entry): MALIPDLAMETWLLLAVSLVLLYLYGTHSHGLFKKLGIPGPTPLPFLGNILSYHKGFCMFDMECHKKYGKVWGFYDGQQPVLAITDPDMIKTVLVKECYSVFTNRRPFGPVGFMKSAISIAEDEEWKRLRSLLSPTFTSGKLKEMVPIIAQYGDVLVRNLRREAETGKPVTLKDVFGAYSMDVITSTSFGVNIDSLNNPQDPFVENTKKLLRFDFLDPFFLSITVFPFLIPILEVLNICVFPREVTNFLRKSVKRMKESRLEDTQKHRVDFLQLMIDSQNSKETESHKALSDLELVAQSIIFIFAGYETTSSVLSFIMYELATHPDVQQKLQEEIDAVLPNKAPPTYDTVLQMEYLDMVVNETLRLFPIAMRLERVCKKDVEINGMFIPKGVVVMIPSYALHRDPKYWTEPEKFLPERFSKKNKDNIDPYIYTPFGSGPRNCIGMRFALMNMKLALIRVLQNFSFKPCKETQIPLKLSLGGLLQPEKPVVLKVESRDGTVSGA
Cytochrome P450 2D6, sequence (P10635 whole entry): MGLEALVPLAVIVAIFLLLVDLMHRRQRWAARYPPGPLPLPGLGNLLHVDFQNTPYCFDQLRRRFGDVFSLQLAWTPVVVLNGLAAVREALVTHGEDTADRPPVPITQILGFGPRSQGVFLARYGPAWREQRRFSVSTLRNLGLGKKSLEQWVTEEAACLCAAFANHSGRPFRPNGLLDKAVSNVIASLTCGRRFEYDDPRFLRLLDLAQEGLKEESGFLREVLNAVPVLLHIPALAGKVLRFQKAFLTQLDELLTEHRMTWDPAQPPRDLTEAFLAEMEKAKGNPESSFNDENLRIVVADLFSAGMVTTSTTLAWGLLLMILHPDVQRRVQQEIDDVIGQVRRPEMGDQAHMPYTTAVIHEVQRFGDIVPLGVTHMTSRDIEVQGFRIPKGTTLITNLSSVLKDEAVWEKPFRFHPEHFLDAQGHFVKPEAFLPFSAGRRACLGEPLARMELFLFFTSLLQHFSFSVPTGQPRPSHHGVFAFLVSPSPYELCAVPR
Cytochrome P450 2C19, sequence (P33261 whole entry): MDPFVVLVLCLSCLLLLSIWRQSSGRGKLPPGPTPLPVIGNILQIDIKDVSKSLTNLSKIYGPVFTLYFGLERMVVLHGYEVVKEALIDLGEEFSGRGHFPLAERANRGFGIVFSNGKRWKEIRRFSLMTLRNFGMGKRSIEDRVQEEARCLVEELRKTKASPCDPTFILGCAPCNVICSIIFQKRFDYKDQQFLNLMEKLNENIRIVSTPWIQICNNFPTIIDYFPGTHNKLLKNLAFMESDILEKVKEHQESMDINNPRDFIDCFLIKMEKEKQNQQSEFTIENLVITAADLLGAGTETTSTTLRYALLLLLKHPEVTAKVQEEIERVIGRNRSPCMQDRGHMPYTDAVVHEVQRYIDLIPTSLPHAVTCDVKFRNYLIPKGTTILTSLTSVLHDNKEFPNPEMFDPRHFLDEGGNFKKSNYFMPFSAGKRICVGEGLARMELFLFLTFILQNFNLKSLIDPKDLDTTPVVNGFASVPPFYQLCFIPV
Cytochrome P450 2C9, sequence (P11712 whole entry): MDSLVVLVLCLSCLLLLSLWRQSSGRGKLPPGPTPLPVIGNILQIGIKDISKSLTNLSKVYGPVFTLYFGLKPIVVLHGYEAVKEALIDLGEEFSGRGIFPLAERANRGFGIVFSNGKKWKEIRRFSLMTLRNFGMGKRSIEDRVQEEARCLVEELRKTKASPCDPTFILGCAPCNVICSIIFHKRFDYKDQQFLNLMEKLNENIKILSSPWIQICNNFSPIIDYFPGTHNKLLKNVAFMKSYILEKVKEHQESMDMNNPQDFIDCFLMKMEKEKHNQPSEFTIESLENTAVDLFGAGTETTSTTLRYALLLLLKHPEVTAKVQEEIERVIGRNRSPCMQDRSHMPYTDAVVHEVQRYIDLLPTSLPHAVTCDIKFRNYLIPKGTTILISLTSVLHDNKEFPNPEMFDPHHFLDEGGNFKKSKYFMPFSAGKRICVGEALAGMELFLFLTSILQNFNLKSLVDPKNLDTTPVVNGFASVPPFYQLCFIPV

SMILES: NC(=O)c1c(NC(=O)Nc2ccc(Cl)cc2)sc2c1CC[N+]1(CCCC1)C2
- EC50 [1]: 0.41 µM
- IC50 [2]: 3.51 µM

SMILES: CC1(C)Cc2c(sc(NC(=O)Nc3ccc(Cl)cc3)c2C(N)=O)C(C)(C)N1.Cl
- Activity [3]: Non-Toxic
- Ratio [4]: >24
- EC50 [1]: 1.24 µM
- inhibition (INH) ([5]; human): Not Active
- inhibition (INH) ([6]; human): Not Active
- inhibition (INH) ([7]; human): Not Active
- inhibition (INH) ([8]; human): Not Active
- solubility ([9]; buffer): 13 µM
- PPB [10]: 96.5%
- PPB [11]: 95.8%
- beta t1/2 [12]: 6.2 h
- IC50 [13]: > 300 µM
- Drug metabolism [14]: Metabolite_Notdetected
- F [15]: 21%
- IC50 [2]: > 30 µM

SMILES: CN1[C@@H]2CC[C@H]1c1c(sc(NC(=O)Nc3ccc(Cl)cc3)c1C(N)=O)C2.Cl
- Activity [3]: Non-Toxic
- Ratio [4]: 47
- EC50 [1]: 0.12 µM
- IC50 [5]: 60 µM
- IC50 [6]: 58 µM
- IC50 [7]: > 100 µM
- IC50 [8]: 46 µM
- solubility [9, 54]: 86 µM
- fraction unbound [16]: 0.093 to 0.11
- fraction unbound [17]: 0.099 to 0.14
- half-life [18]: 7.8 h
- IC50 [13]: > 300 µM
- Drug metabolism [14]: Metabolite_Notdetected
- bioavailability [19]: > 50%
- %max [20]: 98%
- Papp [21]: 5.2 ×10⁻⁶ cm/s
- Stability [22]: Stable
- Activity [23]: Non-Toxic
- fraction unbound [24]: 0.1

SMILES: CN1[C@@H]2CC[C@H]1c1c(sc(NC(=O)Nc3ccc(Cl)cc3)c1C(N)=O)C2 (single isomer, unassigned)
- solubility [9, 54]: 76 µM (≈ 29.7 µg/mL)

SMILES: CCN1CCc2c(sc(NC(=O)Nc3ccc(Cl)cc3)c2C(N)=O)C1 [listing 1 of 2 here]
- Activity [25]: inactive
- Activity [26]: inactive
- Activity [27]: Active

SMILES: CN1[C@@H]2CC[C@H]1c1c(sc(NC(=O)Nc3ccc(Cl)cc3)c1C(N)=O)C2
- Activity [25]: inactive
- Activity [26]: inactive
- Activity [28]: inactive
- Activity [29]: inactive
- Activity [30]: inactive
- Activity [31]: inactive
- Activity [32]: inactive
- Activity [33]: inactive
- Activity [34]: inactive
- Activity [35]: inactive
- Activity [36]: inactive
- Activity [37]: inactive
- Activity [38]: inactive
- Activity [39]: inactive
- Activity [40]: inactive
- Activity [41]: inactive
- Activity [42]: inactive
- Activity [43]: inactive
- Activity [44]: inactive
- Activity [45]: inactive
- Activity [46]: inactive
- Activity [47]: inactive
- Activity [48]: inactive
- Activity [49]: inactive
- Activity [50]: inactive
- Activity [51]: inactive
- Activity [52]: Active
- Activity [53]: Active

SMILES: CC1(C)Cc2c(sc(NC(=O)Nc3ccc(Cl)cc3)c2C(N)=O)C(C)(C)N1
- solubility ([9]; buffer): 83 µM (≈ 33.8 µg/mL)

SMILES: CCN1CCc2c(sc(NC(=O)Nc3ccc(Cl)cc3)c2C(N)=O)C1.Cl
- Activity [3]: Non-Toxic
- EC50 [1]: 3.12 µM
- PPB [10]: 95.9%
- PPB [11]: 94.1%
- beta t1/2 [12]: 2.1 h
- IC50 [13]: > 300 µM
- Drug metabolism [14]: Metabolite_Detected
- F [15]: 46%
- IC50 [2]: 3.26 µM

SMILES: NC(=O)c1c(NC(=O)Nc2ccc(Cl)cc2)sc2c1CC[N+]1(CCOCC1)C2
- EC50 [1]: 1.21 µM
- IC50 [2]: 12.4 µM

SMILES: CCN1CCc2c(sc(NC(=O)Nc3ccc(Cl)cc3)c2C(N)=O)C1 [listing 2 of 2 here]
- solubility ([9]; buffer): 85 µM (≈ 32.2 µg/mL)

SMILES: CC[N+]1(C)CCc2c(sc(NC(=O)Nc3ccc(Cl)cc3)c2C(N)=O)C1 (centres undefined)
- EC50 [1]: 1.96 µM
- IC50 [2]: 3.38 µM

SMILES: NC(=O)c1c(NC(=O)Nc2ccc(Cl)cc2)sc2c1CCN(CCCNC(=O)CCc1c[nH]c3ccccc13)C2
- Activity [3]: Non-Toxic
- Ratio [4]: 201
- EC50 [1]: 0.1 µM
- solubility [9, 54]: 86 µM (≈ 49.8 µg/mL)
- fraction unbound [16]: 0.001
- fraction unbound [17]: 0.001
- half-life [18]: 7.1 h
- IC50 [13]: 17 µM
- Drug metabolism [14]: Metabolite_Detected
- bioavailability [19]: > 1%
- IC50 [2]: 20.1 µM

Source: ChEMBL document CHEMBL4043273, “Phenotypic Optimization of Urea-Thiophene Carboxamides To Yield Potent, Well Tolerated, and Orally Active Protective Agents against Aminoglycoside-Induced Hearing Loss” (J Med Chem, 2018)
